The values below come from ChEMBL document CHEMBL1128234, “Isothiocyanate-substituted benzyl ether opioid receptor ligands derived from 6 beta-naltrexol” (J Med Chem, 1995).

In assay [1] the target is Kappa-type opioid receptor (Cavia porcellus) (UniProt P41144). Description: Irreversible binding affinity at Opioid receptor kappa 1 was evaluated as % of control specific binding remaining washed at concentration of 150 (nM) using [3H]U-69593 radioligand. In short, it runs like this: (§1)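 Diluted guinea pig brain homogenate is exposed to ligand for 60 min at 25 °C; protected samples are first preincubated 15 min at 37 °C with 1 naloxone. Washed samples are diluted in ice-cold Tris pH 7.4, spun at 10000g for 15 min at 4 °C, then resuspended and incubated 15 min at 37 °C, twice. Read-out is standard radioligand binding, expressed as % of recovery-sample specific binding. Test ligands run in triplicate; reference averaged over three assays.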
Kappa-type opioid receptor (Cavia porcellus), sequence (P41144 whole entry): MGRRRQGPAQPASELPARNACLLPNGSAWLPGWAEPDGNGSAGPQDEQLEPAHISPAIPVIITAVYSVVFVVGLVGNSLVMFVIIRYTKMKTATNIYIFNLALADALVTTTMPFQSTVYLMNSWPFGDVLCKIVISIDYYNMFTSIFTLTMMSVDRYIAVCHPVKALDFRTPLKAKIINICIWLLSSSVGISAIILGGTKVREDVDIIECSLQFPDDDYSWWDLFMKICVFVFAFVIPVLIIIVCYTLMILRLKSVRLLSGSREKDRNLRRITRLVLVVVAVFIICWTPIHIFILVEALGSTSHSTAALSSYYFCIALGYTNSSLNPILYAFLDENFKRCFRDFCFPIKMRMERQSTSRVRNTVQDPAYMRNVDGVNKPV

For assay [2], the target named is Mu-type opioid receptor (Cavia porcellus, UniProt P97266). Description: Inhibitory concentration was determined against Opioid receptor mu 1 using [3H]- DAMGO radioligand. In short, it runs like this:
(§2)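 Guinea pig brain (minus cerebellum) homogenate in 0.05 M Tris pH 7.4, diluted 1:60 (0.8-1.5 mg protein/ml). Ligand tested in duplicate at nine concentrations; 60 min at 25 °C. Nonspecific binding defined with naloxone. Filtration, ice-cold buffer rinse, scintillation counting.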

The target of assay [3] is Kappa-type opioid receptor (Cavia porcellus, UniProt P41144). Description: Inhibitory concentration against Opioid receptor kappa 1 using [3H]- U-69,593 radioligand. In short, it runs like this:
as §2

Assay [4] addresses Kappa-type opioid receptor (Cavia porcellus) (UniProt P41144). In words: Irreversible binding affinity at Opioid receptor kappa 1 was evaluated as % of control specific binding remaining protected at concentration of 150 (nM) using [3H]U-69593 radioligand. In short, it runs like this:
as §1

The target of assay [5] is Opioid receptors; mu/kappa/delta. In words: Inhibitory concentration was determined against Opioid receptors using [3H]- bremazocine radioligand. It counts as protein assay, Cavia porcellus. The gist of the method:
as §2

For assay [6], the target named is Mu-type opioid receptor (Cavia porcellus) (UniProt P97266). In words: Irreversible binding affinity at mu-receptor was evaluated as % of control specific binding remaining unwashed at concentration of 5 (nM) using [3H]DAMGO radioligand. The gist of the method:
(§3)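 Guinea pig brain homogenate (less cerebellum) in 0.05 M Trizma pH 7.4, diluted 1:60. It was incubated with ligand 60 min at 25 °C, then diluted in ice-cold buffer and centrifuged 10000g. Washed samples were resuspended in buffer, incubated 15 min at 37 °C and recentrifuged. Binding used 1.0 nM [3H]DAMGO for 60 min at 25 °C, with filtration and counting. Nonspecific binding was set with 10 µM naloxone. Triplicates; % specific binding was taken relative to recovery controls.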

For assay [7] the target is unchanged. Description: Irreversible binding affinity at mu-receptor was evaluated as % of control specific binding remaining protected at concentration of 2.5 (nM) using [3H]DAMGO radioligand. The gist of the method: as §1
Assay [8] has as its target Kappa-type opioid receptor (Cavia porcellus) (UniProt P41144). In words: Irreversible binding affinity at Opioid receptor kappa 1 was evaluated as % of control specific binding remaining washed at concentration of 30 (nM) using [3H]U-69593 radioligand. In short, it runs like this: as §1
Assay [9] has the same target. Description: Irreversible binding affinity at Opioid receptor kappa 1 was evaluated as % of control specific binding remaining protected at concentration of 30 (nM) using [3H]U-69593 radioligand. The gist of the method: as §1
The target is the same in assay [10]. In words: Irreversible binding affinity at Opioid receptor kappa 1 was evaluated as % of control specific binding remaining unwashed at concentration of 30 (nM) using [3H]U-69593 radioligand. In short, it runs like this:
as §1

For assay [11], the target named is Mu-type opioid receptor (Cavia porcellus) (UniProt P97266). In words: Irreversible binding affinity at mu-receptor was evaluated as % of control specific binding remaining washed at concentration of 5 (nM) using [3H]-DAMGO radioligand. The gist of the method:
as §3

For assay [12] the target is unchanged. In words: Irreversible binding affinity at mu-receptor was evaluated as % of control specific binding remaining washed at concentration of 2.5 (nM) using [3H]DAMGO radioligand. In short, it runs like this: as §3
For assay [13], the target named is Kappa-type opioid receptor (Cavia porcellus) (UniProt P41144). Description: Irreversible binding affinity at Opioid receptor kappa 1 was evaluated as % of control specific binding remaining washed at concentration of 42 (nM) using [3H]U-69593 radioligand. The gist of the method:
as §1

For assay [14] the target is unchanged. Description: Irreversible binding affinity at Opioid receptor kappa 1 was evaluated as % of control specific binding remaining protected at concentration of 42 (nM) using [3H]U-69593 radioligand. The gist of the method: as §1
Assay [15] deals with Mu-type opioid receptor (Cavia porcellus) (UniProt P97266). Description: Irreversible binding affinity at mu-receptor was evaluated as % of control specific binding remaining protected at concentration of 5 (nM) using [3H]-DAMGO radioligand. The gist of the method:
as §1

Assay [16] concerns the target Kappa-type opioid receptor (Cavia porcellus) (UniProt P41144). In words: Irreversible binding affinity at Opioid receptor kappa 1 was evaluated as % of control specific binding remaining unwashed at concentration of 42 (nM) using [3H]U-69593 radioligand. The gist of the method: as §1
For assay [17], the target named is Mu-type opioid receptor (Cavia porcellus) (UniProt P97266). Description: Irreversible binding affinity at mu-receptor was evaluated as % of control specific binding remaining unwashed at concentration of 2.5 (nM) using [3H]DAMGO radioligand. The gist of the method:
as §1

Assay [18] deals with Kappa-type opioid receptor (Cavia porcellus) (UniProt P41144). In words: Irreversible binding affinity at Opioid receptor kappa 1 was evaluated as % of control specific binding remaining washed at concentration of 50 (nM) using [3H]U-69593 radioligand. The gist of the method: as §1
Assay [19] deals with Mu-type opioid receptor (Cavia porcellus) (UniProt P97266). Description: Irreversible binding affinity at mu-receptor was evaluated as % of control specific binding remaining unwashed at concentration of 80 (nM) using [3H]DAMGO radioligand. The gist of the method: as §3
Mu-type opioid receptor (Cavia porcellus), sequence (P97266 whole entry): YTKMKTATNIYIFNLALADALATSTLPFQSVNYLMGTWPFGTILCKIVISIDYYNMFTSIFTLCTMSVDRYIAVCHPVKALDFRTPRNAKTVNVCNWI
Assay [20] has as its target Kappa-type opioid receptor (Cavia porcellus) (UniProt P41144). Description: Irreversible binding affinity at Opioid receptor kappa 1 was evaluated as % of control specific binding remaining protected at concentration of 50 (nM) using [3H]U-69593 radioligand. The gist of the method: as §1
The target is the same in assay [21]. In words: Irreversible binding affinity at Opioid receptor kappa 1 was evaluated as % of control specific binding remaining unwashed at concentration of 50 (nM) using [3H]U-69593 radioligand. In short, it runs like this: as §1
For assay [22], the target named is Mu-type opioid receptor (Cavia porcellus) (UniProt P97266). In words: Irreversible binding affinity at mu-receptor was evaluated as % of control specific binding remaining washed at concentration of 80 (nM) using [3H]DAMGO radioligand. The gist of the method:
as §3

pIC50: −log10 of the molar value.

Kappa-type opioid receptor, sequence (P41144 whole entry): as the sequence (P41144 whole entry) above
Mu-type opioid receptor, sequence (P97266 whole entry): as the sequence (P97266 whole entry) above

As for `Oc1ccc2c3c1O[C@H]1[C@H](OCc4ccccc4CN=C=S)CC[C@@]4(O)C(C2)N(CC2CC2)CCC314` (stereo not given in full), the Control in assay [1] is 35%; in [4] it was 45%. The pIC50 is 7.70 in [2] and 7.37 in assay [3]. The molecule further returned an IC50 in assay [5] of 69 nM.
With `Oc1ccc2c3c1O[C@H]1[C@H](OCc4ccccc4N=C=S)CC[C@@]4(O)C(C2)N(CC2CC2)CCC314` (stereo not given in full), the Control is 7% in assay [6]; 68% in assay [7]; 35% in [8]; 55% in assay [9]; 36% in [10]; 15% in assay [11]. Besides, the Control amounted to 40% in assay [12]; 21% in assay [13]; 40% in assay [14]; 36% in assay [15]; 13% in assay [16]; 47% in assay [17]. The pIC50 in assay [2] was 9.10; in assay [3], 8.09. In assay [5], this molecule returned an IC50 of 8.8 nM.
Take `Oc1ccc2c3c1O[C@H]1[C@@H](O)CC[C@@]4(O)[C@@H](C2)N(CC2CC2)CC[C@]314`: the pIC50 in assay [2] is 8.96; in assay [3], 8.59.
Regarding `Oc1ccc2c3c1O[C@H]1[C@H](OCc4cccc(N=C=S)c4)CC[C@@]4(O)C(C2)N(CC2CC2)CCC314` (stereo not given in full), the pIC50 in [2] was 7.57; in [3] it was 7.77. In addition, the Control was 25% in assay [18]; 4% in [19]; 25% in [20]; 12% in assay [21]; 14% in assay [22]. The molecule also displayed an IC50 in assay [5] of 27 nM.

By pIC50 is commonly meant −log10 of the IC50, conventionally taken in molar units. The low end stands for a large IC50, the high end for a small IC50. As usually defined, the IC50 is the concentration that gives 50% inhibition. A higher IC50 goes with lower potency.
